Paper PMC5826771 (Molecular pharmaceutics, 2017)
Where a SMILES comes first, the peptide text is derived from it. [ ]: non-standard residue; d: D form. Sar = CNCC(=O)O

Experiments:
hPepT1 [1] = target: T1, hPepT1 (Homo sapiens, UniProt P46059); type: cell-based; conditions: hPepT1-expressing oocytes; for induction of inward current (in words): pH 6.0, voltage clamp −50 mV
T1 sequence (P46059 1-708): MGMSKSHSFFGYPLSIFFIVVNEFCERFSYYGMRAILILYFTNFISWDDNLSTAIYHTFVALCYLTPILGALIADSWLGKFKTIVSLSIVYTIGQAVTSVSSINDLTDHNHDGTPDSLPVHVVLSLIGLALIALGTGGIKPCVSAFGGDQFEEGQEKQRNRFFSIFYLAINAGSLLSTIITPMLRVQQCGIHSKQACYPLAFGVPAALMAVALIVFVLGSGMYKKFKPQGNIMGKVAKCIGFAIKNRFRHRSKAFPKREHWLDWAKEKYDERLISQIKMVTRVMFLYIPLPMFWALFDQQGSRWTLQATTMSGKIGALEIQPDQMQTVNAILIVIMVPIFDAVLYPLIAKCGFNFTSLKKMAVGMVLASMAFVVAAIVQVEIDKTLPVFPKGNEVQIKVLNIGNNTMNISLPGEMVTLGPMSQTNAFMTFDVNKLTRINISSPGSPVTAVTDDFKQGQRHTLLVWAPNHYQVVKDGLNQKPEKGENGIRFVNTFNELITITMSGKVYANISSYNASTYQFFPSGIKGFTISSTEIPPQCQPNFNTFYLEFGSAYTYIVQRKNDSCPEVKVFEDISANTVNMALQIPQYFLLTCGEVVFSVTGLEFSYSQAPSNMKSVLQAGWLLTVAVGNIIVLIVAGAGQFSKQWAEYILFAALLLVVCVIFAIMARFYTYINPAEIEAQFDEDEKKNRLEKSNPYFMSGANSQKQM
How it was run: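 Stage V–VI X. laevis oocytes were collagenase-treated, defolliculated, held at 18 °C in modified Barth's medium with gentamicin, and injected with 50 ng hPepT1 cRNA, with water-injected controls. TEVC clamped at −50 mV under pH 7.5 buffer, then NaCl buffer pH 6.0 ± test compound to steady state, then washout. Induced current = steady-state difference, expressed relative to 1 mM or 250 µM glycylsarcosine currents.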

hPepT1 [2] = target: T1, hPepT1; type: cell-based
hPepT1 [3] = target: T1, hPepT1; conditions: cited from earlier work

SMILES	induction of inward current (in words) (hPepT1 [1])	IC50 (hPepT1 [2]) [mM]	identified as hPepT1 inhibitor (hPepT1 [3])	induced inward current (hPepT1 [1]; 1 mM, buffer pH 6.0, clamped at −50 mV)
Nc1ccc(CC(=O)O)cc1 [4-amino PA, 4-amino phenyl acetic acid]	induced significant inward currents			
COC(=O)[C@H](Cc1ccccc1)NC(=O)[C@@H](N)CC(=O)O [aspartame] (H-Asp-Phe-OMe)	induced significant inward currents	3.9	inhibitor	
CN(CC(=O)O)C(=O)CN [glycylsarcosine] (H-Gly-[Sar]-OH)				300–400 nA
